The entries come from a sample that favours hits as a whole.
E-selectin induc: E-selectin induction in HUVECs, primary screen, imaging, HUVEC, immunofluorescence imaging, single point. activation, % at 7.58 µM. P16581. normalized: neutral wells 0, TNF-alpha wells 100. 260,000 compounds, 0.37% hits;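 active = mean E-selectin-positive cell signal at least 10% of the positive control, reached in at least 60% of replicates, without over 20% cell loss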
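Read-out: % PE-positive cells | Test system: HUVEC | Doses: One compound dose added by pin transfer | Buffer or medium: EGM-2 over gelatin coat | Signal: Immunofluorescence imaging | Benchmarks: TNF-alpha, DMSO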
Xi reactivation: activators of inactive X chromosome reactivation, primary screen, imaging, XiGFP fibroblasts, GFP high-content imaging, set 2; AID 743238, 2013; 360,000 compounds, 0.055% hits; activation, % at 7.58 µM; XiGFP mouse fibroblasts, % GFP-positive cells imaging, 3 d; cells co-treated with 5-aza-dC sensitizer; scaled so ellipticine positive control = 100%;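 active = mean normalized replicate activation at least 10% and every replicate at or above 10%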
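System: XiGFP fibroblasts, SV40-immortalized. Medium: DMEM plus 5-aza-dC sensitizer. Doses: single point. Timing: 3 d treatment, 15 min room-temperature fixation. Control set: ellipticine 6 µM.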
Numbers stand for hits; i = inactive; nt = not tested or not shown; ! = not confirmed by another sample.

SMILES | E-selectin induc | Xi reactivation
C=CCN1[C@@H]2CN(C(C)=O)C[C@H]1C2c1ccc(Br)cc1 (stereo partly specified) | nt | i
CN1/C(=C\C=C2C(=O)NC(=S)NC2=O)C(C)(C)c2ccccc21 | nt | i
CC(=O)N1[C@@H]2Cn3c(ccc(-c4cccc(C(=O)N(C)C)c4)c3=O)[C@H]1[C@@H](C(=O)O)[C@@H]2CO | nt | i
CC1(C)OC(c2ccccc2)=C/C(=C/C=C2C(=O)NC(=S)NC2=O)O1 | 533 | i
Nc1ccc2ccc3cccc[n+]3c2c1 | nt | i
CN1[C@@H]2CN(S(C)(=O)=O)C[C@H]1C2c1ccc(Br)cc1 (stereo partly specified) | nt | i
CC(C)NC(=O)N1C[C@@H]2C(c3ccc(Br)cc3)[C@H](C1)N2C (stereo partly specified) | nt | i
C[n+]1c(-c2ccccc2)c2cc(N)ccc2c2ccc(N)cc21 | i | 19
CCOC(=O)c1c(C)n(Cc2ccc(F)cc2)c2ccc(O)cc12 | nt | i
CC(C)NC(=O)N1C[C@@H]2C(c3ccccc3)[C@H](C1)N2C (stereo partly specified) | nt | i
C=COCCn1c(C)c(C(C)=O)c2cc(O)ccc21 | 56 | i
c1ccc2c(N3CCNCC3)cccc2c1 | i | i
CS(=O)(=O)N1C[C@@H]2N[C@H](C1)C2c1ccccc1 (stereo partly specified) | nt | i
C=CCN1[C@@H]2CN(CC(F)(F)F)C[C@H]1C2c1ccc(Br)cc1 (stereo partly specified) | nt | i
CN(C)CC1CCCCC1OC(=O)Cc1ccc(Cl)c([N+](=O)[O-])c1 (stereo unspecified) | 50 | i
CC(=O)N1C[C@@H]2C(c3ccccc3)[C@H](C1)N2CC1CC1 (stereo partly specified) | nt | i
c1ccc2nc(N3CCNCC3)ccc2c1 | 70! | i
Cc1ccc(OC(F)F)c(N2C(=O)C3C4CCC(O4)C3C2=O)c1 (stereo unspecified) | 35 | i

Source: PubChem BioAssay
